A selection: hits, their analogues and other compounds. The true share with any hit is near 6.5%.
PostGolgi yeast = phenotypic screen on post-Golgi transport, primary screen. inhibition, % at 10 µM. actives 0.9% (n = 98,000). AID 739, 2007. post-Golgi transport phenotypic cell assay;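 note: yeast cells grown in 1536-well plates; yeast grown about 18 h at 30C before absorbance read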
Ecoli WT expand = growth inhibitors of wild-type E. coli, primary screen, strain BW25113, expanded library, OD600. OD600 absorbance. growth inhibition, % at 100 µM. actives 0.15% (n = 98,000);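 active = growth inhibition above about 50% at one test dose, limit read from the data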;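 note: growth measured after 20 h incubation at 37 °C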
Calb biofilm kill = clotrimazole potentiators killing Candida biofilms, primary screen, with clotrimazole, Alamar Blue; C. albicans biofilm + clotrimazole; AID 834, 2007; inhibition, % at 6 µM; actives 0.14% (n = 85,000);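 active = inhibition above 20%; inactive = inhibition below 20%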;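 note: preformed 24 hr biofilms exposed to compound for 48 hr; 0% = biofilm without compound and 100% = blank killed by clotrimazole plus chlorhexidine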
PTK2B oligo ant = antagonists of Pyk2 self-association, primary screen, Q293 cells, FERM NanoBiT luminescence, HTS. Protein-tyrosine kinase 2-beta (Homo sapiens), Q14289. hits give low values. z-score (the deposit names both 25 µM and 10 µM). actives 0.83% (n = 99,000). AID 1347419, 2020;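 active = Z-score of -3 or lower, scaled per plate to the spread of control and sample wells; inactive = z-score above -3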;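 note: negative z-score means lost luminescence so less FERM oligomerization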
Target sequence (Q14289 whole entry, looked up): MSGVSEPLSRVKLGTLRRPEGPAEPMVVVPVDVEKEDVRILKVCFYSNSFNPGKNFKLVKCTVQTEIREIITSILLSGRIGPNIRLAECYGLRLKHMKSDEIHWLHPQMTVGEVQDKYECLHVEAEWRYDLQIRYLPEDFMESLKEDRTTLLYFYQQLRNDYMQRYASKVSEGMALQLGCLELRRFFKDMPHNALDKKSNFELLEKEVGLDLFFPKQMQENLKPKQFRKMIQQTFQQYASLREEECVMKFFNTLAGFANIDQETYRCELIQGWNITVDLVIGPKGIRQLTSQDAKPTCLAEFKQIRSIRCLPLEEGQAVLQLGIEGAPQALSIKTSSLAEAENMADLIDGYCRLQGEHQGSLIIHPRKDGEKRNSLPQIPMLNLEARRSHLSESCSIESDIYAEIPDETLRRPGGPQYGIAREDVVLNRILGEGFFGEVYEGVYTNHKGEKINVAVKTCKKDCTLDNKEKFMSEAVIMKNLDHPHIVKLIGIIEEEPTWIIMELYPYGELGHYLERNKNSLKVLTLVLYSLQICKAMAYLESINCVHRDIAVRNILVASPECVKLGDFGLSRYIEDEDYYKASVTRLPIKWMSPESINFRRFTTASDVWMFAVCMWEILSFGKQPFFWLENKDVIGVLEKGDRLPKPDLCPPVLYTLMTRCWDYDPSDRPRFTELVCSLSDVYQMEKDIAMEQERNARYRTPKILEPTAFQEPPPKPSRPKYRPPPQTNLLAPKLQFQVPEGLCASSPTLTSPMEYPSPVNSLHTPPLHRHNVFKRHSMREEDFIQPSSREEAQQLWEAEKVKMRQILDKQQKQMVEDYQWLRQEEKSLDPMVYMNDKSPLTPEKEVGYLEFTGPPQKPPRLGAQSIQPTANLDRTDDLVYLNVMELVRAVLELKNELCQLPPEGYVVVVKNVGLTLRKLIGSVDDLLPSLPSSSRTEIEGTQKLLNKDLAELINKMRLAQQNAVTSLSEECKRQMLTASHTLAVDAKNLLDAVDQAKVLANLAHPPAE
PostGolgi ctrl = growth inhibition of yeast control strain, primary screen, counter-screen for post-Golgi transport modulator project; actives 5% (n = 98,000); AID 738, 2007; efflux-deficient yeast background strain, growth absorbance A615, 16 h; inhibition, % at 10 µM
tolC growth inh = growth inhibitors of E. coli tolC mutant, primary screen, strain BW25113 ΔtolC::kan, 384-well. OD615. growth inhibition, % at 10 µM (by protocol). actives 2.2% (n = 65,000);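 active = growth inhibition at or above a cutoff equal to the mean over every tested compound plus 3 SD, cut at about 60% in these data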;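 note: growth measured after 20 h incubation at 37 °C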
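Assay system: tolC-deleted E. coli BW25113. Medium: kanamycin-containing LB broth (50 µg/mL). Dosing: 10 µM final, single dose. Timing: bacterial growth with compound for 20 h at 37 °C. Detection: A615 absorbance measurement. Read-out basis: growth inhibition in percent.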
* marks the source's active call; other numbers are inactive results; nt = no result given. Cut-off read from the data, not from the text of the source, unless noted: active = inhibition above about 30%; inactive = the rest.

SMILES | PostGolgi yeast | Ecoli WT expand | Calb biofilm kill | PTK2B oligo ant | PostGolgi ctrl | tolC growth inh
Oc1c(CN2CCCCC2)cc(Br)c2cccnc12 | 1 | 100* | nt | -0.08 | 8 | 100*
COc1cc(CN(C)CCc2ccccc2)ccc1OCc1ccccc1 | 9 | 6 | nt | -0.19 | 21 | nt
CCC(=O)Nc1ccc(-c2nnc(-c3ccccc3)o2)cc1 | 0 | -10 | nt | -0.16 | 40* | -6
CCSc1oc(-c2ccccc2)nc1S(=O)(=O)c1ccccc1 | -8 | -1 | 6 | -1.9 | 25 | 69*
O=C(Cc1ccc(Br)cc1)c1ccc(O)cc1O | -3 | 59* | nt | -0.9 | 30* | 95*
CC1CCC2C(C1)c1sc(=O)[nH]c1SC2(C)C (stereo not drawn) | 5 | 14 | 5 | -0.77 | 66* | 63*
Oc1ccc(/C=N/Nc2cc(N3CCCC3)nc(N3CCCC3)n2)cc1 | 17 | -3 | nt | -1.1 | 31* | nt
O=C(Cc1ccccc1)Nc1ccc(-c2nnc(-c3ccco3)o2)cc1 | 1 | -6 | nt | 1.6 | 16 | -6
COc1ccc(CN2CCn3ncc(C(=O)Nc4cc(C)cc(C)c4)c3C2=O)cc1 | -1 | 1 | 6 | 1.3 | 14 | nt
N=c1c(C(=O)NCc2ccco2)cc2c(=O)n3ccccc3nc2n1Cc1ccc(Cl)cc1 | 11 | -9 | 3 | -0.3 | 35* | 48
Cc1ccc(C)c(-n2nnnc2SCC(=O)NCCC2=CCCCC2)c1 | -1 | -11 | 6 | -0.44 | 39* | 58
CCN(CC)c1ccc(NC(=O)CC2Oc3ccccc3NC2=O)c(C)c1 (stereo not drawn) | -4 | -2 | 8 | nt | 6 | -7
COCc1nc2ccccc2n1Cc1ccccc1 | 2 | -2 | 8 | 0.17 | 11 | -1
CCCS(=O)(=O)N1CCC(C(=O)NCCN(C)Cc2ccccc2)CC1 | -7 | -1 | 4 | 0.24 | -13 | -21
CCOC(=O)N1CCC(NC(=O)C2CCCN(S(C)(=O)=O)C2)CC1 (stereo not drawn) | 3 | 0 | 5 | -0.19 | 36* | -13
COc1ccccc1OC(C)c1nnc(SCC(=O)Nc2c(C)n(C)n(-c3ccccc3)c2=O)n1-c1ccccc1 (stereo not drawn) | -10 | 0 | nt | -0.16 | 4 | nt
NS(=O)(=O)c1ccc(CCNc2ncnc3c2c(-c2ccccc2)cn3-c2ccc(F)cc2)cc1 | 10 | -6 | nt | 0.51 | 61* | nt
COc1ccccc1NC(=S)NNC(=O)c1nn(C)cc1Cl | 0 | 13 | nt | 0.8 | 6 | nt
COc1ccc(-c2cc(C(=O)N/N=C/c3ccc4c(c3)OCO4)c3ccccc3n2)c(OC)c1 | 37* | -11 | nt | -2.4 | 72* | nt
CC(C)C(=O)NC(=S)Nc1ccc(S(=O)(=O)NC(C)(C)C)cc1 | 4 | -3 | nt | 0.84 | 10 | nt
Cc1cc(C)n2[nH]c(=O)c(N=Nc3cccc(Cl)c3)c2n1 | -6 | 2 | nt | -1.5 | 39* | nt
Cc1ccc(-n2c(SCC(=O)Nc3cc(C)on3)nc3c([nH]c4ccccc43)c2=O)cc1 | -10 | -5 | 0 | nt | -1 | nt
O=C(Nc1nc2c(s1)CN(Cc1ccccc1)CC2)c1cccc(S(=O)(=O)N2CCc3ccccc32)c1 | 8 | -11 | 6 | -1 | 8 | nt
CC(=O)c1ccc(OCC(O)Cn2nnc3ccccc32)cc1 (stereo not drawn) | 5 | 8 | nt | 0.35 | 15 | 8
CCCCC(c1nnnn1CC1CCCO1)N1CCN(c2cc(Cl)ccc2C)CC1 (stereo not drawn) | 1 | -23 | 4 | -1.9 | 31* | 6
SMILES | PostGolgi yeast | Ecoli WT expand | Calb biofilm kill | PTK2B oligo ant | PostGolgi ctrl | tolC growth inh
CCCC(=O)Nc1nc2ccc3nc(C)sc3c2s1 | 1 | 7 | 0 | 0.05 | 19 | 11
Cc1ccc(NC(=O)/C(=C/c2cccs2)NC(=O)c2ccco2)c(C)c1 | nt | nt | nt | 0.13 | nt | nt
CNS(=O)(=O)c1cccc(C(=O)Nc2cccnc2)c1 | -3 | 5 | nt | 0.62 | 34* | nt
C=C(C)COc1ccc(-c2[nH]ncc2-c2ccccc2OC)c(O)c1 | 54* | 26 | 10 | -2 | 52* | 38
CC1Cc2ccccc2N1C(=O)Cn1nnc(-c2ccccc2NC(=O)C2CCC2)n1 (stereo not drawn) | 4 | -26 | nt | -1.8 | 32* | 12
O=C(NCC(=O)N(Cc1ccccc1)C(C(=O)NC1CCCC1)c1cccnc1)c1ccco1 (stereo not drawn) | nt | nt | 9 | -0.4 | nt | nt
COc1ccc(NC(C)=O)cc1NC(=O)CSc1nc2ncccc2[nH]1 | 1 | 1 | 7 | 0.01 | 12 | -1
COCCn1c(=NC(=O)CSCC(=O)NC2CCCCC2)sc2cc(OC)ccc21 | 5 | -8 | 4 | 0.75 | 48* | -12
Cc1ccc(/C=N/n2cnc3sc(-c4ccccc4)cc3c2=O)o1 | 65* | 0 | 5 | 0.5 | 2 | nt
O=C(COc1cccc2ccccc12)N1CCN(c2ccccn2)CC1 | 8 | 1 | 6 | -0.54 | 15 | 35
Cn1c2ccccc2c2ncn(CCC3=CCCCC3)c(=O)c21 | -4 | -1 | 9 | -0.29 | 34* | 22
COCCNC(=O)Cn1c(=O)n(C)c2ccccc21 | -2 | 12 | 6 | 0.09 | -3 | nt
COCc1nnc(NC(=O)c2ccc(S(=O)(=O)N3CCCCCC3)cc2)o1 | -5 | 4 | 8 | -0.71 | 10 | 74*
O=C(CN1CCCC1)N/N=C/c1ccc(-c2cccc(Cl)c2)o1 | 3 | 13 | nt | 1.6 | 9 | nt
COC(=O)NCC1(C)CC(NC(=O)OC)CC(C)(C)C1 (stereo not drawn) | -5 | -5 | 4 | 0.66 | 1 | -7
CSc1nc(-c2ccccc2)nc(N2CCCC2)c1C(C)=O | -7 | -1 | 0 | -0.98 | 39* | 75*
COc1ccc(CC(=O)NC(=S)Nc2ccc(S(=O)(=O)NC(C)(C)C)cc2)cc1 | 3 | -8 | nt | -0.03 | 38* | nt
O=S(=O)(c1ccc(F)cc1)N1CCN(c2ncnc3c2cnn3-c2ccccc2)CC1 | 5 | -4 | 3 | -0.34 | 35* | -13
COc1ccc(C)cc1NC(=O)COC(=O)C1CC1 | 0 | 3 | nt | 0.04 | 19 | nt
CCOC(=O)N1CCN(c2c(F)cc3[nH]c(=S)[nH]c3c2Br)CC1 | 1 | 3 | nt | -0.82 | 33* | 30
CN(CC(=O)N1CCN(c2ccccc2)CC1)S(=O)(=O)c1cnc[nH]1 | 3 | -11 | 7 | 0.14 | 36* | -14
CCOC(=O)C1C(=O)C=C(c2ccc(Br)cc2)CC1c1ccco1 (stereo not drawn) | -7 | 0 | 6 | -1.1 | 20 | nt
O=C(NCc1ccc2c(c1)OCO2)c1cc2ncc(Br)cn2n1 | -4 | -9 | 7 | 2.6 | -2 | 3
COc1ccc(-c2noc(CSc3nnc(Cc4ccccc4)n3-c3ccc(Cl)cc3)n2)cc1 | -2 | -18 | 0 | -0.34 | 28 | nt
COc1cc(C(=O)Nc2cc(C(F)(F)F)ccc2Cl)cc(OC)c1OC | -1 | -5 | nt | 0.72 | 1 | nt
COCCNC(=O)c1ccccc1NC(=O)c1ccc(Cl)c(S(=O)(=O)Nc2ccc(C)cc2C)c1 | -1 | -7 | nt | -3.2* | 6 | nt

Screens as filed in PubChem.
